Experimental data published in ChEMBL document CHEMBL4325893, “Synthesis and antibacterial profiles of targeted triclosan derivatives” (2019).

Key:
[1] = system: Salmonella enterica subsp. enterica serovar Abony; assay: Antibacterial activity against Salmonella enterica subspecies enterica serotype Abony NCTC 6017 after 18 hrs; format: functional; conditions: NCTC 6017, 18 h
How it was run: (§1)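 Broth microdilution in Nutrient Broth No. 2; stocks in ethanol diluted to 0.01–128 µg/ml (triclosan) or 0.25–256 µg/ml (glycosides). Overnight 37 °C NB2 cultures diluted 1 in 10^4 in saline and added to the dilutions. Incubation at 37 °C with agitation, OD read every 15 min; MIC is the lowest concentration preventing any OD rise after 18 h.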

Klebsiella aerogenes [2] = assay: Antibacterial activity against Enterobacter aerogenes ATCC 13048 after 18 hrs; format: functional; conditions: ATCC 13048, 18 h; how it was run: as §1
Cronobacter sakazakii = assay: Antibacterial activity against Cronobacter sakazakii 29544 after 18 hrs; format: functional; conditions: Cronobacter sakazakii, 29544, 18 h; how it was run: as §1
[3] = Antibacterial activity against Salmonella enterica subspecies enterica serotype Infantis OCC 2133 after 18 hrs; format: functional, Salmonella enterica subsp. enterica serovar Infantis; conditions: OCC 2133, 18 h; how it was run: as §1
Enterococcus faecalis [4] = assay: Antibacterial activity against Enterococcus faecalis ATCC 29212 after 18 hrs; format: functional; conditions: ATCC 29212, 18 h; how it was run: as §1
Bacillus subtilis = assay: Antibacterial activity against Bacillus subtilis NCTC 10073 after 18 hrs; format: functional; conditions: NCTC 10073, 18 h; how it was run: as §1
[5] = Antibacterial activity against Salmonella enterica subspecies enterica serotype Arizonae OCC 706 after 18 hrs; format: functional, Salmonella enterica subsp. enterica serovar Arizonae; conditions: OCC 706, 18 h; how it was run: as §1
Salmonella enteritidis = assay: Antibacterial activity against Salmonella enterica subspecies enterica serotype Enteritidis 13076 after 18 hrs; format: functional, Salmonella enterica subsp. enterica serovar Enteritidis; conditions: Salmonella enterica, 13076, 18 h; how it was run: as §1
Escherichia hermannii = assay: Antibacterial activity against Escherichia hermannii 33650 after 18 hrs; format: functional; conditions: Atlantibacter hermannii, 33650, 18 h; how it was run: as §1
Staphylococcus aureus [6] = assay: Antibacterial activity against Staphylococcus aureus NCTC 13758 after 18 hrs; format: functional; conditions: NCTC 13758, 18 h; how it was run: as §1
Staphylococcus aureus [7] = assay: Antibacterial activity against Staphylococcus aureus ATCC 9144 after 18 hrs; format: functional; conditions: ATCC 9144, 18 h; how it was run: as §1
Escherichia coli [8] = assay: Antibacterial activity against Escherichia coli ATCC 25922 after 18 hrs; format: functional; conditions: ATCC 25922, 18 h; how it was run: as §1
Staphylococcus aureus [9] = assay: Antibacterial activity against Staphylococcus aureus OCC 104 after 18 hrs; format: functional; conditions: OCC 104, 18 h; how it was run: as §1
Escherichia coli [10] = assay: Antibacterial activity against Escherichia coli OCC 122 after 18 hrs; format: functional; conditions: OCC 122, 18 h; how it was run: as §1
Escherichia coli [11] = assay: Antibacterial activity against Escherichia coli ATCC 8739 after 18 hrs; format: functional; conditions: ATCC 8739, 18 h; how it was run: as §1
Escherichia coli [12] = assay: Antibacterial activity against Escherichia coli NCTC 13216 after 18 hrs; format: functional; conditions: NCTC 13216, 18 h; how it was run: as §1
Streptococcus pneumoniae [13] = assay: Antibacterial activity against Streptococcus pneumoniae 6305 after 18 hrs; format: functional; conditions: Streptococcus pneumoniae, 6305, 18 h
How it was run: (§2)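 Broth microdilution in Nutrient Broth No. 2. Ethanol stocks were diluted in broth to 0.01–128 µg/ml for triclosan and 0.25–256 µg/ml for glycosides. Overnight 37°C NB2 cultures were diluted 1 in 10^4 in saline and added to the wells. Plates were incubated at 37°C with OD read every 15 min after agitation. MIC was the lowest concentration giving no OD increase at 18 h.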

[14] = Antibacterial activity against Enterobacter cloacae ATCC 13047 after 18 hrs; format: functional, Enterobacter cloacae subsp. cloacae; conditions: ATCC 13047, 18 h; how it was run: as §1
Streptococcus pyogenes = assay: Antibacterial activity against Streptococcus pyogenes ATCC 19615 after 18 hrs; format: functional; conditions: ATCC 19615, 18 h; how it was run: as §2
Serratia marcescens = assay: Antibacterial activity against Serratia marcescens OCC 217 after 18 hrs; format: functional; conditions: OCC 217, 18 h; how it was run: as §1
Bacillus cereus = assay: Antibacterial activity against Bacillus cereus ATCC 14579 after 18 hrs; format: functional; conditions: ATCC 14579, 18 h; how it was run: as §1
Escherichia coli [15] = assay: Antibacterial activity against Escherichia coli ATCC 11775 after 18 hrs; format: functional; how it was run: as §1
Streptococcus viridans = assay: Antibacterial activity against Streptococcus viridans OCC 234 after 18 hrs; format: functional; conditions: OCC 234, 18 h; how it was run: as §2
Citrobacter freundii [16] = assay: Antibacterial activity against Citrobacter freundii OCC 851 after 18 hrs; format: functional; conditions: OCC 851, 18 h; how it was run: as §1
Staphylococcus aureus [17] = assay: Antibacterial activity against Staphylococcus aureus ATCC 29213 after 18 hrs; format: functional; conditions: ATCC 29213, 18 h; how it was run: as §1
Proteus vulgaris = assay: Antibacterial activity against Proteus vulgaris OCC 195 after 18 hrs; format: functional; conditions: OCC 195, 18 h; how it was run: as §1
[18] = system: Staphylococcus epidermidis; assay: Antibacterial activity against Staphylococcus epidermidis ATCC 14990 after 18 hrs; format: functional; conditions: ATCC 14990, 18 h; how it was run: as §1
Pseudomonas aeruginosa = assay: Antibacterial activity against Pseudomonas aeruginosa ATCC 27853 after 18 hrs; format: functional; conditions: ATCC 27853, 18 h; how it was run: as §1
[19] = Antibacterial activity against Salmonella enterica subspecies enterica serotype Dublin OCC 627 after 18 hrs; format: functional, Salmonella enterica subsp. enterica serovar Dublin; conditions: OCC 627, 18 h; how it was run: as §1
Hafnia alvei = assay: Antibacterial activity against Hafnia alvei 13337 after 18 hrs; format: functional; conditions: Hafnia alvei, 13337, 18 h; how it was run: as §1
Proteus mirabilis = assay: Antibacterial activity against Proteus mirabilis ATCC 12453 after 18 hrs; format: functional; conditions: ATCC 12453, 18 h; how it was run: as §1
[20] = Antibacterial activity against Salmonella enterica subspecies enterica serotype Pullorum OCC 273 after 18 hrs; format: functional, Salmonella enterica subsp. enterica serovar Pullorum; conditions: OCC 273, 18 h; how it was run: as §1
[21] = system: Staphylococcus haemolyticus; assay: Antibacterial activity against Staphylococcus haemolyticus OCC 2223 after 18 hrs; format: functional; conditions: OCC 2223, 18 h; how it was run: as §2
Klebsiella pneumoniae [22] = assay: Antibacterial activity against Klebsiella pneumoniae ATCC 10031 after 18 hrs; format: functional; conditions: ATCC 10031, 18 h; how it was run: as §1
Staphylococcus aureus [23] = assay: Antibacterial activity against Staphylococcus aureus ATCC 6538 after 18 hrs; format: functional; conditions: ATCC 6538, 18 h; how it was run: as §1
Streptococcus agalactiae = assay: Antibacterial activity against Streptococcus agalactiae OCC 182 after 18 hrs; format: functional; conditions: OCC 182, 18 h; how it was run: as §2
Escherichia coli [24] = assay: Antibacterial activity against Escherichia coli ATCC 10536 after 18 hrs; format: functional; conditions: ATCC 10536, 18 h; how it was run: as §1
Citrobacter freundii [25] = assay: Antibacterial activity against Citrobacter freundii 8090 after 18 hrs; format: functional; conditions: Citrobacter freundii, 8090, 18 h; how it was run: as §1
Staphylococcus aureus [26] = assay: Antibacterial activity against Staphylococcus aureus ATCC 25923 after 18 hrs; format: functional; conditions: ATCC 25923, 18 h; how it was run: as §1
Salmonella typhimurium = assay: Antibacterial activity against Salmonella enterica subspecies enterica serotype typhimurium ATCC 14028 after 18 hrs; format: functional, Salmonella enterica subsp. enterica serovar Typhimurium; conditions: ATCC 14028, 18 h; how it was run: as §1
Enterococcus faecium = assay: Antibacterial activity against Enterococcus faecium ATCC 19434 after 18 hrs; format: functional; conditions: ATCC 19434, 18 h; how it was run: as §1
Escherichia coli [27] = assay: Antibacterial activity against Escherichia coli 700728 after 18 hrs; format: functional; conditions: Escherichia coli, 700728, 18 h; how it was run: as §1
Escherichia coli [28] = assay: Antibacterial activity against Escherichia coli ATCC 35218 after 18 hrs; format: functional; conditions: ATCC 35218, 18 h; how it was run: as §1
Klebsiella aerogenes [29] = assay: Antibacterial activity against Klebsiella aerogenes NCTC 8167 after 18 hrs; format: functional; conditions: NCTC 8167, 18 h; how it was run: as §1
[30] = Antibacterial activity against Salmonella enterica subspecies enterica serotype Virchow NCTC 5742 after 18 hrs; format: functional, Salmonella enterica subsp. enterica serovar Virchow; conditions: NCTC 5742, 18 h; how it was run: as §1
Staphylococcus aureus [31] = assay: Antibacterial activity against Staphylococcus aureus ATCC 6538P after 18 hrs; format: functional; how it was run: as §1
Enterococcus faecalis [32] = assay: Antibacterial activity against Enterococcus faecalis ATCC 33186 after 18 hrs; format: functional; conditions: ATCC 33186, 18 h; how it was run: as §1
[33] = system: Staphylococcus saprophyticus; assay: Antibacterial activity against Staphylococcus saprophyticus ATCC 15305 after 18 hrs; format: functional; conditions: ATCC 15305, 18 h; how it was run: as §2
Aeromonas hydrophila = assay: Antibacterial activity against Aeromonas hydrophila OCC 778 after 18 hrs; format: functional; conditions: OCC 778, 18 h; how it was run: as §1
Streptococcus pneumoniae [34] = assay: Antibacterial activity against Streptococcus pneumoniae ATCC 49619 after 18 hrs; format: functional; conditions: ATCC 49619, 18 h; how it was run: as §2
[35] = system: Staphylococcus epidermidis; assay: Antibacterial activity against Staphylococcus epidermidis 155 after 18 hrs; format: functional; conditions: Staphylococcus epidermidis, 155, 18 h; how it was run: as §1
Klebsiella pneumoniae [36] = assay: Antibacterial activity against Klebsiella pneumoniae ATCC 13883 after 18 hrs; format: functional; conditions: ATCC 13883, 18 h; how it was run: as §1
[37] = Antibacterial activity against Salmonella enterica subspecies enterica serotype Nottingham NCTC 7832 after 18 hrs; format: functional, Salmonella enterica subsp. enterica serovar Nottingham; conditions: NCTC 7832, 18 h; how it was run: as §1
[38] = system: Staphylococcus epidermidis; assay: Antibacterial activity against Staphylococcus epidermidis ATCC 12228 after 18 hrs; format: functional; conditions: ATCC 12228, 18 h; how it was run: as §1
Staphylococcus aureus [39] = assay: Antibacterial activity against Staphylococcus aureus OCC 106 after 18 hrs; format: functional; conditions: OCC 106, 18 h; how it was run: as §1
[40] = Antibacterial activity against Salmonella enterica subspecies enterica serotype Indiana OCC 597 after 18 hrs; format: functional, Salmonella enterica subsp. enterica serovar Indiana; conditions: OCC 597, 18 h; how it was run: as §1
[41] = Antibacterial activity against Salmonella enterica subspecies enterica serotype Poona NCTC 4840 after 18 hrs; format: functional, Salmonella enterica subsp. enterica serovar Poona; conditions: NCTC 4840, 18 h; how it was run: as §1

Measured: MIC

OC[C@H]1O[C@H](Oc2cc(Cl)ccc2Oc2ccc(Cl)cc2Cl)[C@H](O)[C@@H](O)[C@@H]1O
256 µg/mL: Enterococcus faecium | Aeromonas hydrophila
32 µg/mL: Bacillus subtilis | Streptococcus pneumoniae [13] | Streptococcus pyogenes | Streptococcus pneumoniae [34]
128 µg/mL: Enterococcus faecalis [4] | Bacillus cereus | Streptococcus viridans | Streptococcus agalactiae | Enterococcus faecalis [32]
4 µg/mL: Citrobacter freundii [16] | Proteus vulgaris | Citrobacter freundii [25] | [33]
1 µg/mL: Escherichia hermannii | Staphylococcus aureus [6] | Staphylococcus aureus [7] | Staphylococcus aureus [9] | [14] | Staphylococcus aureus [17] | [18] | Hafnia alvei | [21] | Klebsiella pneumoniae [22] | Staphylococcus aureus [23] | Staphylococcus aureus [26] | Staphylococcus aureus [31] | [35] | Klebsiella pneumoniae [36] | [38] | Staphylococcus aureus [39]
8 µg/mL: Klebsiella aerogenes [2] | Cronobacter sakazakii
> 256 µg/mL: Serratia marcescens | Pseudomonas aeruginosa
2 µg/mL: Proteus mirabilis | Klebsiella aerogenes [29]
2 to 8 µg/mL: all other assays above

OC[C@H]1O[C@H](Oc2cc(Cl)ccc2Oc2ccc(Cl)cc2Cl)[C@@H](O)[C@@H](O)[C@@H]1O
128 µg/mL: Cronobacter sakazakii | Bacillus subtilis | Streptococcus viridans | Streptococcus agalactiae
256 µg/mL: Enterococcus faecalis [4] | Bacillus cereus | Enterococcus faecium | Enterococcus faecalis [32]
64 µg/mL: Streptococcus pneumoniae [13] | Citrobacter freundii [16] | Citrobacter freundii [25] | Streptococcus pneumoniae [34]
4 to 8 µg/mL: [18] | [35] | [38]
> 256 µg/mL: Serratia marcescens | Pseudomonas aeruginosa | Aeromonas hydrophila
16 µg/mL: Escherichia hermannii | Proteus mirabilis
4 µg/mL: Hafnia alvei | Klebsiella pneumoniae [22] | Klebsiella pneumoniae [36]
8 µg/mL: [14] | [21]
32 µg/mL: Klebsiella aerogenes [2] | Streptococcus pyogenes | Proteus vulgaris | Klebsiella aerogenes [29] | [33]
4 to 64 µg/mL: Escherichia coli [8] | Escherichia coli [10] | Escherichia coli [11] | Escherichia coli [12] | Escherichia coli [15] | Escherichia coli [24] | Escherichia coli [27] | Escherichia coli [28]
2 to 8 µg/mL: Staphylococcus aureus [6] | Staphylococcus aureus [7] | Staphylococcus aureus [9] | Staphylococcus aureus [17] | Staphylococcus aureus [23] | Staphylococcus aureus [26] | Staphylococcus aureus [31] | Staphylococcus aureus [39]
16 to 64 µg/mL: all other assays above
